Results as given in ChEMBL document CHEMBL2203196, “Synthesis, antiproliferative and apoptotic activities of N-(6(4)-indazolyl)-benzenesulfonamide derivatives as potential anticancer agents” (Eur J Med Chem, 2012).
Activity calls are given as the source filed them. No cut-off for these calls is given here.

Key:
[1] = tested on: A2780; experiment: Cell cycle arrest in human A2780 cells assessed as cells with > 4n chromosomes at 6.8 to 102.3 uM after 72 hrs by propidium iodide staining-based FACS flow cytometry; format: functional
[2] = tested on: A2780; experiment: Cell cycle arrest in human A2780 cells assessed as accumulation at G2/M phase at 6.8 to 102.3 uM after 72 hrs by propidium iodide staining-based FACS flow cytometry (reference value: 23.1 +/- 2.5 %); format: functional
[3] = tested on: A2780; experiment: Cell cycle arrest in human A2780 cells assessed as accumulation at S phase at 6.8 to 102.3 uM after 72 hrs by propidium iodide staining-based FACS flow cytometry (reference value: 25.9 +/- 4.7 %); format: functional
[4] = tested on: A2780; experiment: Cell cycle arrest in human A2780 cells assessed as accumulation at G0/G1 phase at 6.8 to 102.3 uM after 72 hrs by propidium iodide staining-based FACS flow cytometry (reference value: 51 +/- 6.2 %); format: functional
[5] = tested on: A2780; experiment: Cell cycle arrest in human A2780 cells assessed as accumulation at G2/M phase at IC50 after 72 hrs by propidium iodide staining-based FACS flow cytometry (reference value: 23.1 +/- 2.5 %); format: functional
[6] = tested on: A2780; experiment: Cell cycle arrest in human A2780 cells assessed as accumulation at S phase at IC50 after 72 hrs by propidium iodide staining-based FACS flow cytometry (reference value: 25.9 +/- 4.7 %); format: functional
[7] = tested on: A2780; experiment: Cell cycle arrest in human A2780 cells assessed as accumulation at G0/G1 phase at IC50 after 72 hrs by propidium iodide staining-based FACS flow cytometry (reference value: 51 +/- 6.2 %); format: functional
[8] = tested on: P388; experiment: Induction of apoptosis in mouse P388 cells assessed as change in nuclear morphology at IC50 after 3 days by DAPI staining-based fluorescence microscopy relative to control; format: functional
In short: (§1)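 Cells plated at 5000–10000/well, left 6–8 h, then treated at MTT-derived IC₅₀ or IC₉₀; washed in cold PBS, fixed in 70% ethanol at 4 °C, stained with DAPI just before microscopy; percent apoptotic segmented nuclei scored against untreated controls; mean ± SD of 4–6 data.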

[9] = tested on: P388; experiment: Induction of apoptosis in mouse P388 cells assessed as change in nuclear morphology at 0.97 to 957 uM after 3 days by DAPI staining-based fluorescence microscopy relative to control; format: functional; in short: as §1
[10] = tested on: A549; experiment: Induction of apoptosis in human A549 cells assessed as change in nuclear morphology at IC50 after 3 days by DAPI staining-based fluorescence microscopy relative to control; format: functional; in short: as §1
[11] = tested on: A549; experiment: Induction of apoptosis in human A549 cells assessed as change in nuclear morphology at > 200 uM after 3 days by DAPI staining-based fluorescence microscopy relative to control; format: functional; in short: as §1
[12] = tested on: A2780; experiment: Induction of apoptosis in human A2780 cells assessed as change in nuclear morphology at IC50 after 3 days by DAPI staining-based fluorescence microscopy relative to control; format: functional; in short: as §1
[13] = tested on: A2780; experiment: Induction of apoptosis in human A2780 cells assessed as change in nuclear morphology at > 200 uM after 3 days by DAPI staining-based fluorescence microscopy relative to control; format: functional; in short: as §1
[14] = tested on: P388; experiment: Cytotoxicity against mouse P388 cells after 72 hrs by MTT assay; format: functional, cell-based; conditions: P388, 72 h
In short: (§2)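 Cells plated at 900–1800/well for exponential growth, centrifuged 275 g 2 min, left 6–8 h, then exposed 72 h to at least 5 concentrations (1:10 serial dilutions) in duplicate; MTT read-out; IC₅₀ from single concentration–response curves; mean ± SD of 3–9 experiments.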

[15] = tested on: A549; experiment: Cytotoxicity against human A549 cells after 72 hrs by MTT assay; format: functional, cell-based; conditions: A549, 72 h; in short: as §2
[16] = tested on: A2780; experiment: Cytotoxicity against human A2780 cells after 72 hrs by MTT assay; format: functional, cell-based; conditions: A2780, 72 h; in short: as §2
[17] = tested on: A2780; experiment: Upregulation of p53 expression in human A2780 cells at IC50 after 24 hrs by Western blot analysis; format: functional, cell-based
In short: (§3)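 A2780 cells treated at IC₅₀ and harvested at 24, 48, 72 h; lysed 30 min at 4 °C in 1% Triton X-100, 0.15 M NaCl, 10 mM Tris pH 7.4 with protease inhibitors; Bradford protein assay; 50 µg protein resolved on 12% SDS-PAGE, transferred to nitrocellulose, Ponceau S loading check, blocked overnight 2% BSA in TBST at 4 °C, probed for p53 or bax.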

[18] = tested on: A2780; experiment: Upregulation of Bax expression in human A2780 cells at IC50 after 48 hrs by Western blot analysis; format: functional, cell-based; in short: as §3
[19] = tested on: A549; experiment: Induction of apoptosis in human A549 cells assessed as change in nuclear morphology at 0.97 to 957 uM after 3 days by DAPI staining-based fluorescence microscopy relative to control; format: functional; in short: as §1
[20] = tested on: A2780; experiment: Induction of apoptosis in human A2780 cells assessed as change in nuclear morphology at 0.97 to 957 uM after 3 days by DAPI staining-based fluorescence microscopy relative to control; format: functional; in short: as §1

Row | Compound | Activity [1] | Activity [2] | Activity [3] | Activity [4] | Activity [5] | Activity [6] | Activity [7] | Activity [8] | Activity [9] | Activity [10] | Activity [11] | Activity [12] | Activity [13] | IC50 [14] | IC50 [15] | IC50 [16] | Activity [17] | Activity [18] | Activity [19] | Activity [20]
1 | CCOc1ccc(NS(=O)(=O)c2ccc(C)cc2)c2cn(C)nc12 | 12% | 64.5% | 13.7% | 9.9% | 29.3% | 27.3% | 43.5% | 10.3% | 94.3% | 22.3% | 54.3% | 33.5% | 51.5% | 4.19 µM | 14.4 µM | 8.34 µM |  |  |  | 
2 | Cc1ccc(S(=O)(=O)Nc2cccc3c2cnn3C)cc1 | 6.8% | 69.2% | 15% | 9.1% | 23.7% | 11.3% | 65% | 37.3% | 91.3% | 28% | 41.2% | 7.3% | 24% | 3.4 µM | 6.88 µM | 6.62 µM | Active | inactive |  | 
3 | Cc1ccc(S(=O)(=O)Nc2ccc3c(Br)nn(S(=O)(=O)c4ccc(C)cc4)c3c2)cc1 |  |  |  |  |  |  |  |  |  |  |  |  |  | 51.3 µM | 104 µM | 74.7 µM |  |  |  | 
4 | CCOc1ccc(NS(=O)(=O)c2ccc(C)cc2)c2[nH]ncc12 | 11.6% | 71.4% | 8.2% | 8.9% | 33.7% | 12.6% | 53.7% | 19% | 56% | 18.8% |  | 12.5% | 27% | 5.7 µM | 25.1 µM | 8 µM | Active | Active | 24.9% | 
5 | Cc1ccc(S(=O)(=O)Nc2ccc3c(Br)n[nH]c3c2)cc1 |  |  |  |  |  |  |  |  |  |  |  |  |  | 66.6 µM | > 100 µM | 101 µM |  |  |  | 
6 | C=CCn1ncc2c(NS(=O)(=O)c3ccc(C)cc3)ccc(OCC)c21 |  |  |  |  |  |  |  |  |  |  |  |  |  | 51.8 µM | 100 µM | 61.6 µM |  |  |  | 
7 | Cc1ccc(S(=O)(=O)Nc2ccc3c[nH]nc3c2)cc1 |  |  |  |  |  |  |  |  |  |  |  |  |  | 71.3 µM | > 100 µM | 86.6 µM |  |  |  | 
8 | C=CCn1cc2ccc(NS(=O)(=O)c3ccc(C)cc3)c(OCC)c2n1 |  |  |  |  |  |  |  |  |  |  |  |  |  | 68.9 µM | > 100 µM | > 100 µM |  |  |  | 
9 | COc1ccc(S(=O)(=O)Nc2cccc3[nH]nc(Cl)c23)cc1 | 12.8% | 70.1% | 7.8% | 9.4% | 25.9% | 18% | 56.1% | 11.5% | 74% | 34.3% |  | 23.6% |  | 0.5 µM | 1.83 µM | 0.86 µM | Active | Active | 70.8% | 46.6%
10 | Cc1ccc(S(=O)(=O)Nc2cccc3[nH]nc(Br)c23)cc1 |  |  |  |  |  |  |  |  |  |  |  |  |  | 53.9 µM | 82.4 µM | 70.9 µM |  |  |  | 
11 | CCOc1ccc(NS(=O)(=O)c2ccc(C)cc2)c2cn[nH]c12 |  |  |  |  |  |  |  |  |  |  |  |  |  | 43.5 µM | 58.5 µM | 55.1 µM |  |  |  | 
12 | Cc1ccc(S(=O)(=O)Nc2cccc3[nH]ncc23)cc1 |  |  |  |  |  |  |  |  |  |  |  |  |  | 85.5 µM | > 100 µM | > 100 µM |  |  |  | 
13 | C=CCn1cc2ccc(NS(=O)(=O)c3ccc(C)cc3)cc2n1 | 11.1% | 72.7% | 5.5% | 10.8% | 24.2% | 9.8% | 66% | 30% | 68.7% | 51.2% | 29.2% | 19.3% | 66.5% | 4.41 µM | 11.9 µM | 4.89 µM | Active | Active |  | 
14 | CCOc1ccc(NS(=O)(=O)c2ccc(OC)cc2)c2c(Cl)n[nH]c12 | 11.3% | 69.6% | 8.4% | 10.8% | 26.9% | 10.4% | 62.7% | 47.3% | 98% | 34.8% |  | 23.3% |  | 0.58 µM | 5.83 µM | 1.23 µM | Active | Active | 64.5% | 36.8%
15 | CCOc1ccc(NS(=O)(=O)c2ccc(C)cc2)c2c(Br)n[nH]c12 | 8.1% | 71.5% | 10.3% | 10.2% | 24.3% | 14.2% | 61.5% | 9.8% | 87.5% | 2.8% |  | 12.8% |  | 5.21 µM | 17.5 µM | 10.5 µM | Active | Active | 32.3% | 34.3%
